# Assay results pooled from the literature.
# Protocols differ between the studies behind these lines.
Compound,species,sample,route,dose,notes,quantity,result
COc1ccc([C@@H]2CN(C(=O)[C@@H](O)CO)C[C@@]2(C)[C@@H](C)O)cc1OC1CN(c2ccc(C)cn2)C1,human,plasma,oral,30 mg,"single dose, healthy volunteers",AUC(0-inf),6330 ng·h/mL
O=C(O)C1CCN(c2ncc(-c3ccc4c(c3)OCCCO4)s2)CC1,male Swiss mouse,brain,oral,30 mg/kg,single dose,tissue/plasma ratio,0.028
CC(C)(O)c1ccccc1-c1ccc2[nH]c(/C=C/c3ccc(C(F)(F)F)cc3)nc2c1,male human,plasma,oral,2 mg,"single dose, fasted",AUC(0-t),94.7 ng·h/mL
CC(C)(NC(=O)O[C@@H]1CN2CCC1CC2)c1csc(-c2ccc(F)cc2)n1,female CD-1 mouse,brain,intraperitoneal,10 mg/kg,single dose,tissue/plasma ratio,0.86
CCN(CC)C(=O)[C@@]1(c2ccccc2)C[C@H]1CN,male cynomolgus monkey,plasma,oral,30 mg/kg,,Tmax,4 h
CC(C)(C)c1ccc(O)c(CN(Cc2cc(C(C)(C)C)ccc2O)C2CCC(NC(N)=O)CC2)c1 (stereo not drawn),male C57BL/6 mouse,brain,intraperitoneal,10 mg/kg,single dose,tissue/plasma ratio,0.79
COc1cc(C(=O)NC2CCN(C)CC2)c(F)cc1Nc1ncc(C(F)(F)F)c(Oc2cccc3c2C(=O)N(C)C3)n1,human,plasma,oral,25 mg,"multiple doses, once daily, steady state, patients",AUC,5.1 µM·h
CCc1nc2c(C)cc(N3CCN(CC(=O)N4CC(O)C4)CC3)cn2c1N(C)c1nc(-c2ccc(F)cc2)c(C#N)s1,human,plasma,oral,150 mg,"fed, healthy volunteers",AUC(0-inf),6400 ng·h/mL
Cn1c(=O)oc2ccc(-c3ccc(C[C@@H](C#N)NC(=O)[C@@H]4CNCCCO4)cc3)cc21,male human,plasma,oral,50 mg,"single dose, healthy volunteers",AUC,17.6 µM·h
CN(C(=O)n1cnc(-c2ccc[n+]([O-])c2)c1)C1CCCCC1,male cynomolgus monkey,plasma,oral,0.1 mg/kg,,Tmax,1 h
CC(C)n1cc(C#N)c2cc(-n3cc(C(=O)O)cn3)ccc21,human,plasma,oral,400 mg,"single dose, fasted, healthy volunteers",AUC(0-inf),92000 ng·h/mL
Cn1cc(-c2ccc(S(=O)(=O)[C@@H]3C[C@@H](C(=O)NC4(C#N)CC4)N(C(=O)C4(C(F)(F)F)CC4)C3)c(C(F)(F)F)c2)cn1,human,plasma,oral,600 mg,"single dose, fasted, healthy volunteers",AUC(0-inf),28700 ng·h/mL
